UPR XBP1 act: activators of adaptive arm of unfolded protein response (XBP1). activation, % at 20 µM. actives 0.33% (n = 330,000). CHO-XBP1 luciferase reporter, IRE1-XBP1 UPR activation, luminescence; percent of tunicamycin response, DMSO as zero. AID 463104;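 active = versus positive control, 20 µM dose yields 30% or more activation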
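Material – CHO cell line with stable XBP1 luciferase reporter · Buffer or medium – F12 plus 10% FBS · Compound – single point, 20 µM final compound, 1% DMSO · Schedule – 16-18 h cell attachment at 37 °C, then 6 h compound exposure · Signal – Steady-Glo luminescence read · Benchmarks – high control tunicamycin 10 µg/mL final, low control DMSO vehicle only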
UPR CHOP act: activators of apoptotic arm of unfolded protein response (CHOP). CHO-CHOP luciferase reporter, UPR activation, luminescence; percent of tunicamycin response over DMSO baseline. activation, % at 10 µM. actives 0.34% (n = 330,000). AID 449763;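 active = at 10 µM dose, activation of 40% or more, normalized to positive control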
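System: CHO-CHOP luciferase reporter cell line | Buffer or medium: F12 medium containing 10% fetal bovine serum | Doses: One dose, 10 µM in 0.5% DMSO | Times: 6 h compound exposure at 37 °C after overnight seeding | Signal: Luciferase luminescence | Read-out: % activation vs tunicamycin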
CHOP inh: blocks CHOP induction under ER stress; actives 3.8% (n = 220,000); CHO-K1 CHOP-promoter luciferase, tunicamycin-induced, 15-18 h; inhibition, % at 10 µM;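 active = compounds that reduced the stress-induced luciferase reporter signal by more than about 70% of percent inhibition, limit read from the data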
Gli-Sufu antag: antagonists of Gli-Sufu signaling; Sufu-KO-LIGHT fibroblasts, Gli luciferase reporter luminescence; inhibition, % at 5 µM; actives 0.74% (n = 340,000); AID 588413;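 active = inhibition above about 55%, limit read from the data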
Jurkat NFkB inh: inhibitors of the PMA/ionomycin-induced NF-kB reporter in Jurkat cells; inhibition, % at 4 µM; PMA/ionomycin-induced NF-kB luciferase reporter, luminescence; AID 435003; actives 0.53% (n = 330,000); in the data active = inhibition above about 50%
697 NFkB inh: lowers PMA/ionomycin-induced NF-kB signal in 697 B cells. actives 0.33% (n = 330,000). 697 B-cell NF-kB luciferase reporter, 16 h. inhibition, % at 4 µM; in the data active = inhibition above about 35%
Jurkat NFkB conf: lowers PMA/ionomycin-induced NF-kB signal in Jurkat cells; actives 27% (n = 2,700); inhibition, % at 4 µM; Jurkat NF-kB luciferase, 16 h; shares compounds with Jurkat NFkB inh;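 active = inhibition reaching about 45% at 4 µM in either replicate, limit read from the data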
Of the large screens only hits and unclear results are named; the others gave an inactive call (follow-up assays come after a bar, where shown). Only some compounds are listed: those with a hit (about 3.9% of all), similar ones and a draw of the others.

O=C(NCCOc1ccccc1)c1ccccc1Cl	none (no result: CHOP inh)
O=C(c1ccco1)N1CCN(C(=O)N2c3ccccc3Sc3ccccc32)CC1	Jurkat NFkB inh 59 (no result: CHOP inh) | Jurkat NFkB conf 55
COc1ccc(C2=NOC(C(=O)NCc3ccc(F)cc3)C2)cc1OC (configuration not stated)	Jurkat NFkB inh 77.9 (no result: CHOP inh) | Jurkat NFkB conf 57.9
Nc1nonc1-n1nnc(C(=O)N/N=C/c2ccccc2Cl)c1CN1CCOCC1	none (no result: CHOP inh)
CCc1ccc2nc(SCC(=O)Nc3ccccc3N3CCOCC3)c(C#N)cc2c1	Jurkat NFkB inh 66.9 | Jurkat NFkB conf inactive
CCCCCC/C=C/c1ccc([C@H]2[C@H]3C=CC[C@@H](C)[C@@H]3C(=O)N2Cc2ccccc2)c(F)c1	none
Cc1ccc(S(=O)(=O)Nc2cccc(-c3ccc4nncn4n3)c2)cc1	Jurkat NFkB inh 59 (no result: CHOP inh) | Jurkat NFkB conf 48
COc1ccc(C(=O)OCC(=O)c2c[nH]c3ccccc23)c(OC)c1	none (no result: CHOP inh)
Cc1cccc2sc(NC(=O)CCNS(=O)(=O)c3cccs3)nc12	none
CN(C)S(=O)(=O)c1ccc(N2CCCC2)c(C(=O)Nc2nc3ccc(F)cc3s2)c1	none
Cc1ccc(CN2CCCCC2C(=O)Nc2ccc(Oc3cccnc3)cc2)o1 (configuration not stated)	Jurkat NFkB inh 68.7 (no result: CHOP inh) | Jurkat NFkB conf inactive
COc1ccc(CNC(=O)[C@H](C)NC(=O)C2CCN(S(=O)(=O)c3ccc(F)cc3)CC2)cc1	none (no result: CHOP inh)
COc1cc(/C=C2\SC(N3CCC(C)CC3)=NC2=O)ccc1O	Jurkat NFkB inh 60.5 (no result: CHOP inh) | Jurkat NFkB conf inactive
CN(C(=O)c1ccc2c(Cl)c3c(nc2c1)CCC3)c1ccccc1	none
CC[n+]1c(/C=C/c2c[nH]c3ccccc23)ccc2cc(C)ccc21	CHOP inh 75, Gli-Sufu antag 90, Jurkat NFkB inh 93 | Jurkat NFkB conf inactive
CCCSc1nc2c(cnn2-c2ccc(C)cc2)c(=O)[nH]1	none
O=C(OCC(=O)N1CCC(c2ccccc2)=N1)c1ccc(Cl)s1	none (no result: CHOP inh) | Jurkat NFkB conf inactive
O=C(COc1ccc(Cl)c(Cl)c1)NN1C(=O)C2C(C1=O)C1C=CC2C12CC2 (configuration not stated)	none
Cc1ccc(O)c(NC(=O)c2cc(-c3ccc(F)cc3)on2)c1	Jurkat NFkB inh 71 | Jurkat NFkB conf inactive
CN(c1ccccc1)S(=O)(=O)c1ccc(NC(=O)c2nc(S(C)(=O)=O)ncc2Cl)cc1	Jurkat NFkB inh 53.2 (no result: CHOP inh) | Jurkat NFkB conf inactive
CCOc1ccc(C(=O)COC(=O)c2cc([N+](=O)[O-])ccc2N2CCOCC2)cc1	Jurkat NFkB inh 53 (no result: CHOP inh) | Jurkat NFkB conf inactive
CC(C)NC(=O)NC(=O)CSc1ncc(C(F)(F)F)cc1Cl	none
Cc1ccc(S(=O)(=O)NCC(=O)OCC(=O)Nc2cccc(S(=O)(=O)N3CCOCC3)c2)cc1	none (no result: CHOP inh)
Cc1cccc(OCCNC(=O)c2ccc(Cl)c(S(=O)(=O)NCc3cccnc3)c2)c1	Jurkat NFkB inh 66 (no result: CHOP inh, Gli-Sufu antag) | Jurkat NFkB conf inactive
COc1ccc(CC(=O)NCc2ccc(-n3cccc3)cc2)cc1OC	Jurkat NFkB inh 55.0 (no result: CHOP inh) | Jurkat NFkB conf inactive
O=C(NC12CC3CC(CC(C3)C1)C2)c1ccco1	none (no result: CHOP inh)
Cc1ccc(S(C)(=O)=O)cc1C(=O)OCC(=O)N(Cc1ccccc1)Cc1ccccc1	none (no result: CHOP inh)
Fc1ccc2c(Cl)c(-c3nnc(-c4cccs4)o3)sc2c1	CHOP inh 91 | Jurkat NFkB conf inactive
O=C1/C(=C\c2cccs2)Sc2ccc3ccccc3c21	none | Jurkat NFkB conf inactive
COC(=O)c1cc(OC)c(OC)cc1NC(=S)NC(=O)c1ccco1	Jurkat NFkB inh 85 (no result: CHOP inh) | Jurkat NFkB conf inactive
Cc1c(C(=O)OC2CCC(C)CC2)[nH]c2c1C(=O)CCC2 (configuration not stated)	none | Jurkat NFkB conf inactive
Cc1cc(C(=O)N2CC=C(c3ccccc3)CC2)c2ccccc2n1	Jurkat NFkB inh 67 (no result: CHOP inh) | Jurkat NFkB conf inactive
CC(NC(=O)N(Cc1ccccc1)Cc1ccc2c(c1)OCO2)(C(F)(F)F)C(F)(F)F	none
COc1ccc(OC)c(COC(=O)c2cc([N+](=O)[O-])ccc2N2CCOCC2)c1	Jurkat NFkB inh 52 (no result: CHOP inh) | Jurkat NFkB conf inactive
O=C1CN(C(=O)c2ccc3nc(Cc4cccc(Cl)c4)oc3c2)CCN1	none (no result: CHOP inh)
Cc1ccc(O)c(NC(=O)c2cc(-c3cccs3)on2)c1	Jurkat NFkB inh 88 (no result: CHOP inh) | Jurkat NFkB conf inactive
CN1CCN(NC(=O)c2c(-c3ccccc3)sc3ccccc23)CC1	none (no result: CHOP inh)
O=C(COc1ccc(Oc2ccccc2)cc1)NCc1cn2ccccc2n1	Jurkat NFkB inh 63 | Jurkat NFkB conf inactive
COc1ccc(NC(=S)NC(=O)C2CCC2)cc1	none (no result: CHOP inh)
CCn1cc(CN2CCCC(CNS(=O)(=O)c3cccc4cccnc34)C2)cn1 (configuration not stated)	none (no result: CHOP inh)
Cc1ccc(C(c2c(C)nn(-c3ccccc3)c2N)c2c(C)nn(-c3ccccc3)c2N)cc1	none
CCCCNC(=O)O[C@H]1C[C@@H]2CCN3C(=O)CCC[C@H]([C@H]1Cc1ccccc1)[C@H]23	none (no result: CHOP inh)
CC(C)c1ccc(N=Cc2c(O)c3ccccc3oc2=O)cc1	none (no result: CHOP inh)
CC1=C(C(=O)OCc2ccccc2)C(c2cccc3ccccc23)NC(=O)N1CCCC(=O)O (configuration not stated)	none (no result: CHOP inh)
Cn1c(=O)oc2cc(S(=O)(=O)N3CCCc4ccccc43)ccc21	Jurkat NFkB inh 55 (no result: CHOP inh) | Jurkat NFkB conf inactive
Nc1ccccc1C#CC(=O)c1ccccc1	Jurkat NFkB inh 52 (no result: CHOP inh) | Jurkat NFkB conf inactive
CC1CN(C(=O)c2ccccc2NS(=O)(=O)c2ccc(Cl)cc2)CC(C)O1 (configuration not stated)	none (no result: CHOP inh)
CCCCN(C(=O)Cc1ccc(S(=O)(=O)N2CCOCC2)s1)c1c(N)n(CCCC)c(=O)[nH]c1=O	none (no result: CHOP inh)
CC(Oc1ccc(Cl)cc1Cl)c1nc(-c2ccc(NC(=O)c3ccncc3)cc2)no1 (configuration not stated)	Jurkat NFkB inh 51 | Jurkat NFkB conf 57
O=C1/C(=N\S(=O)(=O)c2cccs2)C([n+]2ccccc2)=C([O-])c2ccccc21	none
CN(Cc1ccsc1)C(=O)Cn1cc(Br)ccc1=O	none (no result: CHOP inh)
